High-throughput results as filed in PubChem.
An excerpt weighted towards active compounds, which were near 4% of everything screened.
DAGLB inhibitor = diacylglycerol lipase beta (human) inhibition; Q8NCG7; HEK293T DAGLB membrane lysate, EnzChek fluorogenic substrate; inhibition, % at 5.17 µM; 340,000 tested, 0.059% active; AID 504411; in the data active means inhibition above about 34%;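 further: 0% = enzyme with vehicle and 100% = wells lacking enzyme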
GPR7 antagonist = antagonists of human GPR7 (neuropeptides B/W receptor 1) | GPR7-expressing cells, fluorescence antagonist assay | inhibition, % at 4.4 µM | 290,000 tested, 1.1% active | AID 1861; in the data active means inhibition above about 16%, passing the limit was not always enough;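 further: cells stimulated with the agonist NPW; 0% = agonist with vehicle and 100% = vehicle without agonist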
Target sequence (P48145 whole entry, looked up): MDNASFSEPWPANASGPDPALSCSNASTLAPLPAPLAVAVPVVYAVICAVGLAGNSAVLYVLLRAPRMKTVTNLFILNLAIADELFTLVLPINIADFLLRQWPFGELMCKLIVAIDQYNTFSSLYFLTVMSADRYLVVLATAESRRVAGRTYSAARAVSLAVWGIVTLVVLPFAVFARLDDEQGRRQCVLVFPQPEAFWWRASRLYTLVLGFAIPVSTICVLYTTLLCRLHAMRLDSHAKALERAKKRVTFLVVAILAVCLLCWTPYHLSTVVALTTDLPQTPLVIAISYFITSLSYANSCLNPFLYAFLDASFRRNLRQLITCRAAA
TAAR1 agonist = human TAAR1 agonism; CHO RD-HGA16 TAAR1, Fluo-8 calcium fluorescence; vehicle wells 0%, saturating PEA agonist 100%; activation, % at 3 µM; 360,000 tested, 0.99% active; AID 624467;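 active means activation above the mean activation of all test compounds in the run plus 3 SD, cut at about 38% in these data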
Target sequence (Q96RJ0 whole entry, looked up): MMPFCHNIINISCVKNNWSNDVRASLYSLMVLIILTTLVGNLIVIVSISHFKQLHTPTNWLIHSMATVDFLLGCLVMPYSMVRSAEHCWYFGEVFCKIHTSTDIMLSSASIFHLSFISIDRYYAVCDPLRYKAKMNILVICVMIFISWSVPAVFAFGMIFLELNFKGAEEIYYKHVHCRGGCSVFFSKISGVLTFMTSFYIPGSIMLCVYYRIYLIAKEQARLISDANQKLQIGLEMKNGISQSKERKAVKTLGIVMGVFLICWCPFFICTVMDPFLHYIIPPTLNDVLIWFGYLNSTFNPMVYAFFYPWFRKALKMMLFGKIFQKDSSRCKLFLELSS
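System: CHO-derived RD-HGA16 cells with stable Gα16 and human TAAR1 / Times: 17-24 h plating, Fluo-8 75 min 37 °C, 30 min RT / Technique: calcium-sensitive Fluo-8 signal, excitation 470-495, emission 515-575 nm / Measure: % activation relative to PEA EC100 response / Benchmarks: DMSO and PEA EC100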
TAAR1 antagonist = human TAAR1 antagonism | 360,000 tested, 1.5% active | CHO RD-HGA16 TAAR1, Fluo-8 calcium fluorescence, antagonist | inhibition, % at 3 µM;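 active means inhibition above a per-plate cutoff, the mean inhibition of test compounds on that plate plus 3 SD, cut at about 49% in these data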;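 further: 0% = DMSO plus EC80 beta-PEA response and 100% = DMSO alone without agonist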
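Test system – hTAAR1-expressing CHO RD-HGA16 cells, Gα16-coupled · Also added – β-PEA at EC80 concentration, post-compound challenge · Compound – 3 µM, single point · Incubation – dye loading 75 min at 37 °C, then 30 min room temperature · Measured by – Fluo-8 intracellular calcium dye fluorescence, real-time kinetic reads · Benchmarks – vehicle and agonist controls · Replicates – singlicate, one well per test compound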
MPTP block = inhibitors of mitochondrial permeability transition pore; isolated mouse mitochondria, Ca2+ swelling absorbance, 30 min; inhibition, % at 10 µM; 360,000 tested, 1.4% active; AID 602449;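 active means inhibition of 50% or more, scaled per plate between neutral and stimulator controls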;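 further: 0% = DMSO wells given calcium and 100% = 1 mM EGTA wells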
GPR7 antag conf = confirmation of human GPR7 antagonists | shares compounds with GPR7 antagonist | GPR7-expressing cells, calcium fluorescence antagonist mode | inhibition, % at 4.4 µM | 2,400 tested, 52% active | AID 1952; in the data active means inhibition above about 24%;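 further: stimulated with the GPR7 agonist NPW; 0% = agonist plus vehicle and 100% = vehicle alone without agonist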
MCHR1 antagonist = MCHR1 (human) antagonism in GPR7 counter-screen. 2,400 tested, 62% active. AID 2148. inhibition, % at 4.4 µM. shares compounds with GPR7 antagonist. MCHR1-expressing cells, fluorescence antagonist assay; in the data active means inhibition above about 22%;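 further: 0% = vehicle with agonist and 100% = vehicle without agonist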
The depositor's hits bear a star.

What do the screens show for `C/C(CCC12CC3CC(CC(C3)C1)C2)=N\NC(N)=S`?
DAGLB inhibitor: 1; GPR7 antagonist: -2; TAAR1 agonist: 2; TAAR1 antagonist: -3; MPTP block: 0

How did CCOc1ccc(NC(=O)CCn2c(=S)oc3ccccc32)cc1 do in these assays?
DAGLB inhibitor: 0; GPR7 antagonist: 35*; TAAR1 agonist: 0; TAAR1 antagonist: -3; MPTP block: 0; GPR7 antag conf: 10; MCHR1 antagonist: 6

Results for CCN1CCN(CCCNC(=O)c2cc3c(s2)-c2ccccc2OC3)CC1 ?
DAGLB inhibitor: 0; GPR7 antagonist: -10; TAAR1 agonist: 0; TAAR1 antagonist: -17; MPTP block: 0

Results for COC(=O)N[C@H]1CC=C[C@@H]1Cc1cccc(Oc2ccccc2)c1 ?
TAAR1 agonist: 2; TAAR1 antagonist: -19

What do the screens show for `Cc1c(N)cccc1-n1cnnn1`?
DAGLB inhibitor: -2; GPR7 antagonist: 24*; TAAR1 agonist: 0; TAAR1 antagonist: -10; MPTP block: 1; GPR7 antag conf: -1; MCHR1 antagonist: 5

What do the screens show for `COC(=O)C1=C(C)N(Cc2ccccc2)C(=NCc2ccccc2)N[C@H]1c1cccc(F)c1`?
DAGLB inhibitor: 2; GPR7 antagonist: 51*; TAAR1 agonist: 15; TAAR1 antagonist: 22; MPTP block: 1; GPR7 antag conf: 55*; MCHR1 antagonist: 59*

What do the screens show for `Cc1cc(NC(=O)COC(=O)c2c(C)noc2C)ccc1Br`?
DAGLB inhibitor: 1; GPR7 antagonist: 36*; TAAR1 agonist: 5; TAAR1 antagonist: 35; MPTP block: 1; GPR7 antag conf: 18; MCHR1 antagonist: 25*

What do the screens show for `CCOc1ccccc1N1CCN(c2ncnc3scc(-c4ccc(OC)cc4)c23)CC1`?
DAGLB inhibitor: -4; GPR7 antagonist: 54*; TAAR1 agonist: -1; TAAR1 antagonist: 7; MPTP block: 3; GPR7 antag conf: 17; MCHR1 antagonist: 54*

Results for O=C(NNC(=S)Nc1ccc(Cl)cc1Cl)c1cccnc1 ?
DAGLB inhibitor: 6; TAAR1 agonist: 9; TAAR1 antagonist: 8; MPTP block: 6

Results for COc1cccc2sc(N(CCCN(C)C)C(=O)c3ccc(S(=O)(=O)N4CCCc5ccccc54)cc3)nc12 ?
DAGLB inhibitor: 1; GPR7 antagonist: 35*; TAAR1 agonist: 40*; TAAR1 antagonist: 23; MPTP block: 1; GPR7 antag conf: 50*; MCHR1 antagonist: 41*

What do the screens show for `CCOC(=O)C(CNc1ccc(O)cc1)NC(=O)c1ccccc1` (centres undefined)?
TAAR1 agonist: 1; TAAR1 antagonist: 16

What do the screens show for `CCOC(=O)c1cc2[nH]c3ccccc3c2[n+](-c2ccc([N+](=O)[O-])cc2)c1C`?
DAGLB inhibitor: -2; GPR7 antagonist: 23*; TAAR1 agonist: 0; TAAR1 antagonist: -4; MPTP block: 0; GPR7 antag conf: 18; MCHR1 antagonist: 16

What do the screens show for `O=S(=O)(c1ccc(OCC(O)CN2CCN(c3ccccc3)CC2)cc1)N1CCOCC1` (centres undefined)?
DAGLB inhibitor: 1; GPR7 antagonist: 25*; TAAR1 agonist: 15; TAAR1 antagonist: -5; MPTP block: 0; GPR7 antag conf: 5; MCHR1 antagonist: 12

What do the screens show for `CCOC(=O)[C@]12CCCC=C1N(Cc1cccc3ccccc13)C(=O)[C@H](CC(=O)NCC1CCCCC1)C2`?
TAAR1 agonist: 6; TAAR1 antagonist: -25; MPTP block: 0

Results for Cc1ccc(S(=O)(=O)CCC(=O)NCCc2ccccc2)cc1 ?
DAGLB inhibitor: 1; GPR7 antagonist: -8; TAAR1 agonist: 18; TAAR1 antagonist: -8; MPTP block: 0

What do the screens show for `COCCNC(=O)Cn1cc(C(=S)N2CCCCC2)c2ccccc21`?
DAGLB inhibitor: -2; GPR7 antagonist: 24*; TAAR1 agonist: 2; TAAR1 antagonist: -6; MPTP block: -2; GPR7 antag conf: -6; MCHR1 antagonist: 3

How did COc1ccc(OC)c(NS(=O)(=O)c2c(C(=O)N3CCCCCC3)c(C)n(C)c2C)c1 do in these assays?
DAGLB inhibitor: -1; GPR7 antagonist: 45*; TAAR1 agonist: -1; TAAR1 antagonist: -10; MPTP block: 0; GPR7 antag conf: 28*; MCHR1 antagonist: 11

Results for CN1CCC(NC(=O)c2cc(-c3cccc(Br)c3)nc3ccccc23)CC1 ?
DAGLB inhibitor: -1; GPR7 antagonist: 42*; TAAR1 agonist: 9; TAAR1 antagonist: -13; MPTP block: -2; GPR7 antag conf: 37*; MCHR1 antagonist: 32*

How did Cc1ccsc1/C=N/NC(=O)c1nnn(-c2nonc2N)c1-c1ccc2c(c1)OCO2 do in these assays?
DAGLB inhibitor: 4; GPR7 antagonist: -11; TAAR1 agonist: 30; TAAR1 antagonist: 17; MPTP block: -2

What do the screens show for `N#Cc1ccccc1CSc1ccc(-c2nc3ccccc3[nH]2)cn1`?
DAGLB inhibitor: -3; GPR7 antagonist: 31*; TAAR1 agonist: 13; TAAR1 antagonist: 50*; MPTP block: 24; GPR7 antag conf: 5; MCHR1 antagonist: 74*

How did C[C@@H]1CN([C@H](C)CO)C(=O)CCCn2nncc2CO[C@@H]1CN(C)S(=O)(=O)c1ccccc1 do in these assays?
DAGLB inhibitor: 0; TAAR1 agonist: 0; TAAR1 antagonist: 19; MPTP block: -1

Results for COC(=O)c1ccc(-n2nnnc2SCc2ccccc2OC)cc1 ?
DAGLB inhibitor: -10; GPR7 antagonist: 38*; TAAR1 agonist: 10; TAAR1 antagonist: 28; MPTP block: 8; GPR7 antag conf: 37*; MCHR1 antagonist: 61*

What do the screens show for `Fc1ccc(Cn2nnnc2C(c2ccc(Cl)cc2)N2CCSCC2)cc1` (centres undefined)?
DAGLB inhibitor: -3; GPR7 antagonist: 34*; TAAR1 agonist: 1; TAAR1 antagonist: -10; MPTP block: 3; GPR7 antag conf: 40*; MCHR1 antagonist: 27*

What do the screens show for `CCc1cc2c(nc1CC)CCCN2C`?
TAAR1 agonist: 4; TAAR1 antagonist: -3

What do the screens show for `Cc1cccc(N2CCN(CC(=O)Nc3nccs3)CC2)c1C`?
DAGLB inhibitor: -4; GPR7 antagonist: 36*; TAAR1 agonist: 15; TAAR1 antagonist: -11; MPTP block: 0; GPR7 antag conf: 34*; MCHR1 antagonist: 36*

Results for Cc1ccc(NC(=O)CSc2ncnc3ccccc23)cc1S(=O)(=O)N1CCOCC1 ?
DAGLB inhibitor: 0; GPR7 antagonist: 7; TAAR1 agonist: 10; TAAR1 antagonist: 16; MPTP block: 24
